Legend:
Type in all cases: biochemical
[1] = biological target: T1, human recombinant (hr) FAP (Homo sapiens, UniProt Q12884); assay: Inhibition of hrFAP
T1 sequence (Q12884 1-760): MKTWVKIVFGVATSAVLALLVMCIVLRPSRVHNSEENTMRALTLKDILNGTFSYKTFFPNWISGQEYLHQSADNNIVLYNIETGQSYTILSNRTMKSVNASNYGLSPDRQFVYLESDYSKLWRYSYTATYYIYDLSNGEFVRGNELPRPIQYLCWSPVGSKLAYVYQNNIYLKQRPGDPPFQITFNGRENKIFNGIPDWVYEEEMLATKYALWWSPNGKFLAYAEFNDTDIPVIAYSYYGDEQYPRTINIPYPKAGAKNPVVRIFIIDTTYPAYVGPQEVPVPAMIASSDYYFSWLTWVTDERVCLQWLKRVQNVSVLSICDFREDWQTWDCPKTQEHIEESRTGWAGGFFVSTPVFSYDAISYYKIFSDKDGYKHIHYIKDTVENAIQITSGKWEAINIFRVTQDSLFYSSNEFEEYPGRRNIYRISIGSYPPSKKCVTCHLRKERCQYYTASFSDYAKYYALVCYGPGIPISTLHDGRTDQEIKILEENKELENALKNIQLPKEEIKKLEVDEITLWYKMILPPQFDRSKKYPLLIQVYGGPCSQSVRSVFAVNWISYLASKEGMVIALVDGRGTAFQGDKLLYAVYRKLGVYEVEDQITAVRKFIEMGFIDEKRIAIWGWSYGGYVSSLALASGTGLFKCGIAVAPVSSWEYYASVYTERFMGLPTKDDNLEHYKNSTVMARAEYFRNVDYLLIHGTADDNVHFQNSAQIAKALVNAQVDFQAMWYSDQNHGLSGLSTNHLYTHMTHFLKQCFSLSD
In short: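 Recombinant human FAP, 0.01 μg per well, in 50 mM Tris, 1 M NaCl, 1 mg mL−1 BSA, pH 7.5. Preincubated 30 min at 37 °C with test compound at 5, 10, 20, 50 and 100 nM. Then 50 μM Z-Gly-Pro-AMC was added and the fluorescence increase followed for 60 min at 37 °C (λex/λem 360/460 nm). Triplicate wells, experiment repeated twice. IC50 determined graphically; Ki calculated.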

[2] = biological target: hrDPP IV (Homo sapiens, UniProt P27487); assay: Inhibition of hrDPP IV
Chain of hrDPP IV (P27487 whole entry): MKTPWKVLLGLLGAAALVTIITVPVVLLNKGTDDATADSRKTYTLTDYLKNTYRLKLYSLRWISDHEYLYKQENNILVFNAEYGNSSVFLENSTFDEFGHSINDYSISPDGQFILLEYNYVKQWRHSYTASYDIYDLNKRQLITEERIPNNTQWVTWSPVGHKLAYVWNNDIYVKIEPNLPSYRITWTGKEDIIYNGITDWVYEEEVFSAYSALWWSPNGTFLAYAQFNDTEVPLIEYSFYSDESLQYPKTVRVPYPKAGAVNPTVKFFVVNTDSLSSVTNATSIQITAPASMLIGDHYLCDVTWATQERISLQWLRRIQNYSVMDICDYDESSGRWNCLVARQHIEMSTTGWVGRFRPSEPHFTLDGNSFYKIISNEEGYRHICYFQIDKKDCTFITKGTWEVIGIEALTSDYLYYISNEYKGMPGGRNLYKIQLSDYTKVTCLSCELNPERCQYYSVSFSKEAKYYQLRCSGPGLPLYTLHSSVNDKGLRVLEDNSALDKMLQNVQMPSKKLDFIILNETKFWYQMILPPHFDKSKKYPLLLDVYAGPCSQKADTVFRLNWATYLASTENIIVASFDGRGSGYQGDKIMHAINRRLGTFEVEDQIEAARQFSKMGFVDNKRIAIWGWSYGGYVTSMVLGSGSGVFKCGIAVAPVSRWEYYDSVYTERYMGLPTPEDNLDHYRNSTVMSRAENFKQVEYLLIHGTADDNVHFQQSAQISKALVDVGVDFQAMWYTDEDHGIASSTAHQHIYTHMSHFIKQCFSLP
In short: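 Recombinant human DPP IV, 0.01 μg per well, in 25 mM Tris, 1 mg mL−1 BSA, pH 8.0. Enzyme preincubated 30 min at 37 °C with test compound […]. Residual activity was read with 50 μM H-Gly-Pro-AMC as fluorescence increase over 60 min at 37 °C, 360/460 nm. Triplicate wells, repeated twice. IC50 determined graphically.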

[3] = biological target: T2, hrPREP (Homo sapiens, UniProt P48147); assay: Inhibition of hrPREP
T2 sequence (P48147 1-710): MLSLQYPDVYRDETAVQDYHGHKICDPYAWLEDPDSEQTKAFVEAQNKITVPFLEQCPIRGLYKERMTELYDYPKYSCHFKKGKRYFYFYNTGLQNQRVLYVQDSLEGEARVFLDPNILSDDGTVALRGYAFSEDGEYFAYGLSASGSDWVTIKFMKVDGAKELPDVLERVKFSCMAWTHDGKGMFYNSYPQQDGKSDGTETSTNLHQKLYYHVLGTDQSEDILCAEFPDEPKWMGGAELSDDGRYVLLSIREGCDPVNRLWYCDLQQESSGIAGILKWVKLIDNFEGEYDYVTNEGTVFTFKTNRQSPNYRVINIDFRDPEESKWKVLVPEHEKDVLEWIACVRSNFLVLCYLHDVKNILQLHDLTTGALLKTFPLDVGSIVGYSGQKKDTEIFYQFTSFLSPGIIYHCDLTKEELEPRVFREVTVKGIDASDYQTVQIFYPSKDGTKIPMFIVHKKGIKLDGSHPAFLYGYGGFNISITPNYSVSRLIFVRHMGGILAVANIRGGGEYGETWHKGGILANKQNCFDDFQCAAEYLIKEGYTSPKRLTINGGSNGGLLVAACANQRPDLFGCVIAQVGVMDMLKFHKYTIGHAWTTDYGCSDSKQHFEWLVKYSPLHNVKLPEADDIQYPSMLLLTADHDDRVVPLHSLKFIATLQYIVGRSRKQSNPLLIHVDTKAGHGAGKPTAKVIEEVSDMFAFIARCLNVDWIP

IC50 [1]: 30 ± 5 nM
Ki [1]: 12 ± 1.8 nM
IC50 [2]: > 100000 nM
selectivity index SI FAP/DPP IV ([2]; FAP with respect to DPP IV): higher than 3300
IC50 [3]: > 100000 nM
selectivity index SI FAP/PREP ([3]; FAP with respect to PREP): higher than 3300
Compound: N#C[C@@H]1CCCN1C(=O)CNC(=O)c1ccnc2ccc(Br)cc12 [compound 5, (S)-6-bromo-N-(2-(2-cyanopyrrolidin-1-yl)-2-oxoethyl)quinoline-4-carboxamide]
